Where “and” joins values, the source holds several entries; their conditions need not be identical. Identical values can stand only once.
Tested on: HEK-293T
Assay: Multiplex assay against HEK293T
Assay type: toxicity, cell-based
Conditions: human
Method in brief: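 With compound added, live cells were imaged on a CQ1 microscope at 37°C and 5% CO2; staining with Hoechst33342, BioTracker Green Microtubule Cytoskeleton Dye, MitoTracker Red and Annexin V Alexa Fluor 680 had been done at seeding. The CellPathfinder machine-learning gating scheme split cells into Hoechst high-intensity objects or normal cells, normal cells into healthy, pyknosed or fragmented nuclei, and pyknosed cells into mitotic or apoptotic. The tubulin, mitochondrial-mass and membrane-permeability phenotypes are per cents of healthy-nucleus cells.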

[1] = 12 h, 1 µM, compound concentration 1 uM
[2] = 12 h, 10 µM, compound concentration 10 uM
[3] = 24 h, 1 µM, compound concentration 1 uM
[4] = 24 h, 10 µM, compound concentration 10 uM
[5] = 48 h, 1 µM, compound concentration 1 uM
[6] = 48 h, 10 µM, compound concentration 10 uM

Structure (SMILES): Cc1c(CC(=O)O)c2cccnc2n1Cc1ccc(S(C)(=O)=O)cc1C(F)(F)F [FEVIPIPRANT]
- Population Apoptotic (%) [1]: 27% and 41%
- Population Fragmented Nuclei (%) [1]: 6% and 7%
- Population Healthy Nuclei (%) [1]: 83% and 79%
- Population Hoechst High Intensity Objects (%) [1]: 5% and 7%
- Population Membrane Permeable-Phenotype (%) [1]: 0%
- Population Mitochondria Different-Phenotype (%) [1]: 32% and 52%
- Population Mitotic Cells (%) [1]: 72% and 58%
- Population Normal (%) [1]: 94% and 92%
- Population Pyknosed Nuclei (%) [1]: 9% and 12%
- Population Tubulin-Different-Phenotype (%) [1]: 22% and 16%
- Total Cell Count [1]: 471 and 370
- Population Apoptotic (%) [2]: 33% and 52%
- Population Fragmented Nuclei (%) [2]: 5% and 11%
- Population Healthy Nuclei (%) [2]: 80% and 75%
- Population Hoechst High Intensity Objects (%) [2]: 6% and 10%
- Population Membrane Permeable-Phenotype (%) [2]: 0%
- Population Mitochondria Different-Phenotype (%) [2]: 46% and 66%
- Population Mitotic Cells (%) [2]: 66% and 47%
- Population Normal (%) [2]: 93% and 89%
- Population Pyknosed Nuclei (%) [2]: 13% and 12%
- Population Tubulin-Different-Phenotype (%) [2]: 29% and 32%
- Total Cell Count [2]: 417 and 303
- Population Apoptotic (%) [3]: 22% and 43%
- Population Fragmented Nuclei (%) [3]: 8% and 7%
- Population Healthy Nuclei (%) [3]: 81% and 82%
- Population Hoechst High Intensity Objects (%) [3]: 3% and 4%
- Population Membrane Permeable-Phenotype (%) [3]: 1% and 0%
- Population Mitochondria Different-Phenotype (%) [3]: 18% and 37%
- Population Mitotic Cells (%) [3]: 77% and 56%
- Population Normal (%) [3]: 96% and 95%
- Population Pyknosed Nuclei (%) [3]: 10%
- Population Tubulin-Different-Phenotype (%) [3]: 18% and 14%
- Total Cell Count [3]: 637 and 457
- Population Apoptotic (%) [4]: 33% and 50%
- Population Fragmented Nuclei (%) [4]: 8% and 9%
- Population Healthy Nuclei (%) [4]: 80% and 81%
- Population Hoechst High Intensity Objects (%) [4]: 5% and 11%
- Population Membrane Permeable-Phenotype (%) [4]: 0%
- Population Mitochondria Different-Phenotype (%) [4]: 31% and 44%
- Population Mitotic Cells (%) [4]: 66% and 50%
- Population Normal (%) [4]: 94% and 88%
- Population Pyknosed Nuclei (%) [4]: 10% and 8%
- Population Tubulin-Different-Phenotype (%) [4]: 20%
- Total Cell Count [4]: 499 and 334
- Population Apoptotic (%) [5]: 16% and 20%
- Population Fragmented Nuclei (%) [5]: 13% and 11%
- Population Healthy Nuclei (%) [5]: 79% and 82%
- Population Hoechst High Intensity Objects (%) [5]: 1% and 2%
- Population Membrane Permeable-Phenotype (%) [5]: 2% and 0%
- Population Mitochondria Different-Phenotype (%) [5]: 12% and 16%
- Population Mitotic Cells (%) [5]: 83% and 79%
- Population Normal (%) [5]: 98% and 97%
- Population Pyknosed Nuclei (%) [5]: 7% and 6%
- Population Tubulin-Different-Phenotype (%) [5]: 12% and 10%
- Total Cell Count [5]: 1065 and 713
- Population Apoptotic (%) [6]: 29% and 45%
- Population Fragmented Nuclei (%) [6]: 14%
- Population Healthy Nuclei (%) [6]: 78% and 77%
- Population Hoechst High Intensity Objects (%) [6]: 4% and 7%
- Population Membrane Permeable-Phenotype (%) [6]: 0% and 1%
- Population Mitochondria Different-Phenotype (%) [6]: 24% and 22%
- Population Mitotic Cells (%) [6]: 70% and 55%
- Population Normal (%) [6]: 95% and 92%
- Population Pyknosed Nuclei (%) [6]: 7% and 8%
- Population Tubulin-Different-Phenotype (%) [6]: 14% and 17%
- Total Cell Count [6]: 794 and 491

Structure (SMILES): Cc1nn(C)c2nc(NNC(=O)Nc3cc(Cl)nc(Cl)c3)cc(C(C)C)c12
- Population Apoptotic (%) [1]: 27% and 40%
- Population Fragmented Nuclei (%) [1]: 5%
- Population Healthy Nuclei (%) [1]: 77% and 81%
- Population Hoechst High Intensity Objects (%) [1]: 5% and 2%
- Population Membrane Permeable-Phenotype (%) [1]: 0%
- Population Mitochondria Different-Phenotype (%) [1]: 37% and 59%
- Population Mitotic Cells (%) [1]: 72% and 60%
- Population Normal (%) [1]: 94% and 97%
- Population Pyknosed Nuclei (%) [1]: 16% and 13%
- Population Tubulin-Different-Phenotype (%) [1]: 26% and 25%
- Total Cell Count [1]: 467 and 383
- Population Apoptotic (%) [2]: 55% and 46%
- Population Fragmented Nuclei (%) [2]: 5% and 4%
- Population Healthy Nuclei (%) [2]: 61% and 74%
- Population Hoechst High Intensity Objects (%) [2]: 12% and 3%
- Population Membrane Permeable-Phenotype (%) [2]: 1%
- Population Mitochondria Different-Phenotype (%) [2]: 79% and 84%
- Population Mitotic Cells (%) [2]: 44% and 53%
- Population Normal (%) [2]: 88% and 96%
- Population Pyknosed Nuclei (%) [2]: 32% and 21%
- Population Tubulin-Different-Phenotype (%) [2]: 80% and 75%
- Total Cell Count [2]: 300 and 396
- Population Apoptotic (%) [3]: 31%
- Population Fragmented Nuclei (%) [3]: 9% and 6%
- Population Healthy Nuclei (%) [3]: 78% and 82%
- Population Hoechst High Intensity Objects (%) [3]: 3% and 1%
- Population Membrane Permeable-Phenotype (%) [3]: 0%
- Population Mitochondria Different-Phenotype (%) [3]: 27% and 37%
- Population Mitotic Cells (%) [3]: 68%
- Population Normal (%) [3]: 96% and 98%
- Population Pyknosed Nuclei (%) [3]: 11%
- Population Tubulin-Different-Phenotype (%) [3]: 20% and 19%
- Total Cell Count [3]: 608 and 512
- Population Apoptotic (%) [4]: 59% and 55%
- Population Fragmented Nuclei (%) [4]: 10% and 5%
- Population Healthy Nuclei (%) [4]: 66% and 78%
- Population Hoechst High Intensity Objects (%) [4]: 5%
- Population Membrane Permeable-Phenotype (%) [4]: 0%
- Population Mitochondria Different-Phenotype (%) [4]: 78% and 80%
- Population Mitotic Cells (%) [4]: 40% and 44%
- Population Normal (%) [4]: 94% and 95%
- Population Pyknosed Nuclei (%) [4]: 22% and 16%
- Population Tubulin-Different-Phenotype (%) [4]: 74% and 69%
- Total Cell Count [4]: 321 and 440
- Population Apoptotic (%) [5]: 27% and 18%
- Population Fragmented Nuclei (%) [5]: 12% and 13%
- Population Healthy Nuclei (%) [5]: 78% and 81%
- Population Hoechst High Intensity Objects (%) [5]: 3% and 2%
- Population Membrane Permeable-Phenotype (%) [5]: 1%
- Population Mitochondria Different-Phenotype (%) [5]: 17% and 25%
- Population Mitotic Cells (%) [5]: 72% and 81%
- Population Normal (%) [5]: 96% and 97%
- Population Pyknosed Nuclei (%) [5]: 9% and 5%
- Population Tubulin-Different-Phenotype (%) [5]: 16% and 19%
- Total Cell Count [5]: 912 and 748
- Population Apoptotic (%) [6]: 62% and 45%
- Population Fragmented Nuclei (%) [6]: 9%
- Population Healthy Nuclei (%) [6]: 72% and 79%
- Population Hoechst High Intensity Objects (%) [6]: 3% and 4%
- Population Membrane Permeable-Phenotype (%) [6]: 0%
- Population Mitochondria Different-Phenotype (%) [6]: 82% and 71%
- Population Mitotic Cells (%) [6]: 37% and 55%
- Population Normal (%) [6]: 96% and 95%
- Population Pyknosed Nuclei (%) [6]: 18% and 10%
- Population Tubulin-Different-Phenotype (%) [6]: 78% and 63%
- Total Cell Count [6]: 387 and 593

Structure (SMILES): COc1ccccc1N1CCN(CCCCNC(=O)c2ccc3ccccc3c2)CC1.Cl
- Population Apoptotic (%) [1]: 45% and 36%
- Population Fragmented Nuclei (%) [1]: 7% and 6%
- Population Healthy Nuclei (%) [1]: 81% and 79%
- Population Hoechst High Intensity Objects (%) [1]: 6% and 5%
- Population Mitochondria Different-Phenotype (%) [1]: 53% and 76%
- Population Mitotic Cells (%) [1]: 54% and 63%
- Population Normal (%) [1]: 93% and 94%
- Population Tubulin-Different-Phenotype (%) [1]: 41% and 35%
- Total Cell Count [1]: 430 and 354
- Population Apoptotic (%) [2]: 71% and 70%
- Population Fragmented Nuclei (%) [2]: 4% and 7%
- Population Healthy Nuclei (%) [2]: 69% and 75%
- Population Hoechst High Intensity Objects (%) [2]: 16% and 15%
- Population Mitochondria Different-Phenotype (%) [2]: 90% and 93%
- Population Mitotic Cells (%) [2]: 28% and 29%
- Population Normal (%) [2]: 83% and 84%
- Population Tubulin-Different-Phenotype (%) [2]: 75% and 72%
- Total Cell Count [2]: 321 and 256
- Population Apoptotic (%) [3]: 27% and 36%
- Population Fragmented Nuclei (%) [3]: 8% and 7%
- Population Healthy Nuclei (%) [3]: 78% and 82%
- Population Hoechst High Intensity Objects (%) [3]: 6%
- Population Mitochondria Different-Phenotype (%) [3]: 38% and 62%
- Population Mitotic Cells (%) [3]: 72% and 63%
- Population Normal (%) [3]: 93%
- Population Tubulin-Different-Phenotype (%) [3]: 32% and 26%
- Total Cell Count [3]: 561 and 444
- Population Apoptotic (%) [4]: 56% and 60%
- Population Fragmented Nuclei (%) [4]: 7% and 10%
- Population Healthy Nuclei (%) [4]: 74% and 69%
- Population Hoechst High Intensity Objects (%) [4]: 13% and 17%
- Population Mitochondria Different-Phenotype (%) [4]: 96% and 94%
- Population Mitotic Cells (%) [4]: 43% and 39%
- Population Normal (%) [4]: 86% and 82%
- Population Tubulin-Different-Phenotype (%) [4]: 87% and 66%
- Total Cell Count [4]: 393 and 276
- Population Apoptotic (%) [5]: 20% and 46%
- Population Healthy Nuclei (%) [5]: 81% and 78%
- Population Hoechst High Intensity Objects (%) [5]: 3% and 5%
- Population Mitochondria Different-Phenotype (%) [5]: 34% and 37%
- Population Mitotic Cells (%) [5]: 79% and 53%
- Population Normal (%) [5]: 96% and 94%
- Population Tubulin-Different-Phenotype (%) [5]: 20% and 22%
- Total Cell Count [5]: 841 and 635
- Population Apoptotic (%) [6]: 60% and 78%
- Population Fragmented Nuclei (%) [6]: 8%
- Population Healthy Nuclei (%) [6]: 77% and 78%
- Population Hoechst High Intensity Objects (%) [6]: 8% and 10%
- Population Mitochondria Different-Phenotype (%) [6]: 88% and 92%
- Population Mitotic Cells (%) [6]: 40% and 21%
- Population Normal (%) [6]: 91% and 89%
- Population Tubulin-Different-Phenotype (%) [6]: 73% and 71%
- Total Cell Count [6]: 519 and 329

— ChEMBL document CHEMBL5724801, “EUbOPEN Chemogenomics Library - Multiplex” (2024)
